This is an account of results in ChEMBL document CHEMBL3352550, “Discovery and optimization of 4,5-diarylisoxazoles as potent dual inhibitors of pyruvate dehydrogenase kinase and heat shock protein 90” (J Med Chem, 2014).

The structures appear in SMILES notation. Active and inactive are the calls of the source. The rule behind the calls is not given here.

For data set [1], the target named is T1, Heat shock protein HSP90 (Homo sapiens, UniProt P07900+P08238). Put plainly: Inhibition of HSP90 in human NCI-H1299 cells assessed as reduction in c-MET protein levels at 10 uM incubated for 12 hrs by immunoblotting method. It is filed as cell-based. The essentials:
(§1)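 NCI-H1299 cells were treated for 12 h and lysed in RIPA buffer with protease inhibitors. Equal protein was loaded per lane, run on a gel and transferred to nitrocellulose. Membranes were blocked in TBST with 3% BSA for 1 h at room temperature, then probed with primary antibody for 2 h and secondary antibody for 1 h, both at room temperature. Bands were detected by ECL.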
Background: A western blot detects proteins with antibodies after separation by electrophoresis.

The target in data set [2] is T1, Heat shock protein HSP90. The data set is described as follows: Inhibition of HSP90 in human NCI-H1299 cells assessed as reduction in AKT protein levels at 10 uM incubated for 12 hrs by immunoblotting method. It is filed as cell-based. The essentials:
as §1

Data set [3] has as its target T2, [Pyruvate dehydrogenase (acetyl-transferring)] kinase isozyme 3, mitochondrial (Homo sapiens, UniProt Q15120). The data set is described as follows: Inhibition of recombinant PDHK3 (unknown origin) expressed in Escherichia coli incubated for 1 hr by ELISA. Background: An ELISA detects its analyte on a solid surface through an enzyme-linked reagent.
Data set [4] relates to NCI-H1299. Put plainly: Reduction in extracellular acidification rate in human NCI-H1299 cells at 10 uM incubated for 12 hrs. It is filed as functional, cell-based. The essentials:
(§2)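 Cells pre-treated with varying concentrations of compound for 12 h, then oxygen consumption rate and extracellular acidification rate measured on an XF96 extracellular flux analyzer; ECAR/OCR ratio calculated from these readings.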

Data set [5] relates to NCI-H1299. The data set is described as follows: Increase in oxygen consumption rate/extracellular acidification rate ratio in human NCI-H1299 cells at 10 uM incubated for 12 hrs. It is filed as functional, cell-based.
Data set [6] is described as follows: Efflux ratio in human Caco2 cells. As to conditions: Caco-2. (In general: Passage across Caco-2 layers is used to estimate intestinal permeability.)
The target of data set [7] is T3, [Pyruvate dehydrogenase (acetyl-transferring)] kinase isozyme 1, mitochondrial (Homo sapiens, UniProt Q15118). Particulars: NCI-H1299, 10 uM.
T3 sequence (Q15118 whole entry): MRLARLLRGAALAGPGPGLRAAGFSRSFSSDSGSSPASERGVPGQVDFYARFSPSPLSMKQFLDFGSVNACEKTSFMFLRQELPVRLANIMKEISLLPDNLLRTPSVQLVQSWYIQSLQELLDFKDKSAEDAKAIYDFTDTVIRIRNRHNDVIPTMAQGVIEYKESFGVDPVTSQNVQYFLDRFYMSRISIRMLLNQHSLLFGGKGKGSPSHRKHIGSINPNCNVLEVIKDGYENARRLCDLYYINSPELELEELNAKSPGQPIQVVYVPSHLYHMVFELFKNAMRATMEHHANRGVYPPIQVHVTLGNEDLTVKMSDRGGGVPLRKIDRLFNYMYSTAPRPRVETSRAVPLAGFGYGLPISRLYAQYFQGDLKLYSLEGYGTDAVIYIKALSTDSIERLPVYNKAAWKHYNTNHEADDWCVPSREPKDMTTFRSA
Data set [8] concerns the target T3, [Pyruvate dehydrogenase (acetyl-transferring)] kinase isozyme 1, mitochondrial. Put plainly: Inhibition of recombinant PDHK1 (unknown origin) expressed in Escherichia coli incubated for 1 hr by ELISA.
In data set [9] the target is T1, Heat shock protein HSP90. Put plainly: Inhibition of HSP90 in human NCI-H1299 cells assessed as reduction in HER2 protein levels at 10 uM incubated for 12 hrs by immunoblotting method. It is filed as cell-based. The essentials:
as §1

In data set [10] the test system is NCI-H1299. Put plainly: Antiproliferative activity against human NCI-H1299 cells after 72 hrs by CCK8 assay. It is filed as functional, cell-based. The essentials: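 NCI-H1299 cells seeded at 3000 per well; test compound at a range of concentrations added the next day, vehicle DMSO as control; proliferation read by CCK8 kit after 72 h; IC50 derived from dose–response.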

The test system of data set [11] is NCI-H1299. Put plainly: Reduction in oxygen consumption rate in human NCI-H1299 cells at 10 uM incubated for 12 hrs. It is filed as functional, cell-based. The essentials: as §2
For data set [12], the target named is [Pyruvate dehydrogenase (acetyl-transferring)] kinase isozyme 4, mitochondrial (Homo sapiens, UniProt Q16654). The data set is described as follows: Inhibition of recombinant PDHK4 (unknown origin) expressed in Escherichia coli incubated for 1 hr by ELISA.
[Pyruvate dehydrogenase (acetyl-transferring)] kinase isozyme 4, mitochondrial, sequence (Q16654 whole entry): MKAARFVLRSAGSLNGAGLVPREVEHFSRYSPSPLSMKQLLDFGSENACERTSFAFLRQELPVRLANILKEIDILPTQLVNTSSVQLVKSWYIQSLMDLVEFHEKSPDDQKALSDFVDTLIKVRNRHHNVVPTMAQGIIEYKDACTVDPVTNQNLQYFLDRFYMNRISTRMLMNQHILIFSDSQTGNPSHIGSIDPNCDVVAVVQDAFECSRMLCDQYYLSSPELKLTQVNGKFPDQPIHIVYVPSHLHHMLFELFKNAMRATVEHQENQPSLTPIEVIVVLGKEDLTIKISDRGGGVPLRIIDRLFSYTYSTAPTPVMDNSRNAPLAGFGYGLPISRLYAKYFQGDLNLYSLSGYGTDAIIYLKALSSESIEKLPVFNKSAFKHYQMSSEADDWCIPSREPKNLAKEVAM
Data set [13] has as its system NCI-H1299. Put plainly: Increase in ROS production in human NCI-H1299 cells at incubated for 12 hrs by DCFH-DA staining based fluorescence assay. It is filed as functional, cell-based. The essentials: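 Cells loaded with 5 µmol/L DCFH-DA in fresh medium for 30 min after compound treatment, washed with PBS, and intracellular ROS read as fluorescence intensity by flow cytometry.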

Data set [14] is described as follows: Apparent permeability from basolateral to apical side in human Caco2 cells. Particulars: Caco-2.
Data set [15] can be described thus: Apparent permeability from apical to basolateral side in human Caco2 cells. Particulars: Caco-2.
Data set [16] has as its target T3, [Pyruvate dehydrogenase (acetyl-transferring)] kinase isozyme 1, mitochondrial. Put plainly: Inhibition of recombinant PDHK1 (unknown origin) expressed in Escherichia coli at 10 uM incubated for 1 hr by ELISA. The essentials: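 Recombinant His6-SUMO-PDHK1 was expressed in E. coli and purified on nickel resin. It was used at 0.25 µg/well on immobilized PDHA1 substrate (0.5 µg/well) with 10 µM ATP in 50 mM HEPES, 10 mM MgCl2 and 1 mM EGTA. Compounds were screened at 10 µM and percent inhibition was recorded. Detection used anti-p-PDHA1(S293) for 1 h and HRP secondary antibody for 1 h, then o-phenylenediamine, read at OD490.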

Data set [17] has as its target T1, Heat shock protein HSP90. The data set is described as follows: Inhibition of HSP90 in human NCI-H1299 cells assessed as increase in HSP70 protein levels at 10 uM incubated for 12 hrs by immunoblotting method. It is filed as cell-based. The essentials:
as §1

Data set [18] has as its target T1, Heat shock protein HSP90. The data set is described as follows: Inhibition of geldanamycin-BODIPY binding to full-length HSP90 (unknown origin) by fluorescence polarization based competition assay. It is filed as protein assay. The essentials: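 Fluorescence polarization competition using full-length HSP90 and geldanamycin-BODIPY as probe.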
The target of data set [19] is [Pyruvate dehydrogenase (acetyl-transferring)] kinase isozyme 2, mitochondrial (Homo sapiens, UniProt Q15119). The data set is described as follows: Inhibition of recombinant PDHK2 (unknown origin) expressed in Escherichia coli incubated for 1 hr by ELISA.
Data set [20] concerns the target T3, [Pyruvate dehydrogenase (acetyl-transferring)] kinase isozyme 1, mitochondrial. Put plainly: Inhibition of PDHK1 (unknown origin).
For data set [21], the target named is T2, [Pyruvate dehydrogenase (acetyl-transferring)] kinase isozyme 3, mitochondrial. Put plainly: Inhibition of PDHK3 (unknown origin). The essentials:
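PDHK3 was expressed in E. coli as a His6-SUMO fusion and purified on nickel resin. The substrate was His6-SUMO-PDHA1, immobilized at 0.5 µg/well, with enzyme at 0.25 µg/well and 10 µM ATP in 50 mM HEPES, 10 mM MgCl2 and 1 mM EGTA. Phosphorylation was detected with anti-p-PDHA1(S293) for 1 h, then HRP secondary antibody for 1 h. Colour was developed with o-phenylenediamine and read at OD490. IC50 came from a four-parameter fit.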

For data set [22], the system named is NCI-H1299. The data set is described as follows: Increase in oxygen consumption rate/extracellular acidification rate ratio in human NCI-H1299 cells at incubated for 12 hrs. It is filed as functional, cell-based.
In data set [23] the test system is NCI-H1299. Put plainly: Reduction in oxygen consumption rate in human NCI-H1299 cells incubated for 12 hrs. It is filed as functional, cell-based. The essentials:
as §2

Data set [24] concerns the target T3, [Pyruvate dehydrogenase (acetyl-transferring)] kinase isozyme 1, mitochondrial. Particulars: NCI-H1299, 10 mM.
The test system of data set [25] is NCI-H1299. Put plainly: Reduction in extracellular acidification rate in human NCI-H1299 cells at 10 mM incubated for 12 hrs. It is filed as functional, cell-based. The essentials: (§3)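 NCI-H1299 cells were pre-treated with compound for 12 h, then oxygen consumption rate and extracellular acidification rate were read on an XF96 extracellular flux analyzer.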

For data set [26], the system named is NCI-H1299. Put plainly: Increase in oxygen consumption rate in human NCI-H1299 cells at 10 mM incubated for 12 hrs. It is filed as functional, cell-based. The essentials: as §3

The term inhibition denotes the drop in the measured response relative to a control, in per cent. What is called IC50 is the concentration needed to halve the response being measured. By efflux ratio is commonly meant the permeability from basolateral to apical divided by that in the opposite direction, in the common usage. One may read the Papp B→A as the apparent permeability from the basolateral to the apical side of a cell layer. As a reminder, the Papp A→B is the apparent permeability from the apical to the basolateral side of a cell layer.

T2 sequence (Q15120 whole entry): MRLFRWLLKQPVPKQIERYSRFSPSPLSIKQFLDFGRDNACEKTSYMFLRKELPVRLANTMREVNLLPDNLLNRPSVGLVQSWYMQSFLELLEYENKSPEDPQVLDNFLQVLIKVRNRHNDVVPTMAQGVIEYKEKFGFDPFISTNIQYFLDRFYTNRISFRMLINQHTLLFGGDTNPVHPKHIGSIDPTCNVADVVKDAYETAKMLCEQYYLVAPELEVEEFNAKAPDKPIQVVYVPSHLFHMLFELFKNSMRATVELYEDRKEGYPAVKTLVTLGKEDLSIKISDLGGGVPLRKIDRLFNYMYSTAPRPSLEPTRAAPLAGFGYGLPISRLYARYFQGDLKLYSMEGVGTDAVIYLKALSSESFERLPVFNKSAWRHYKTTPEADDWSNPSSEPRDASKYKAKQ

For the molecule `COc1ccccc1N1CCN(C(=O)/C=C/c2noc(-c3cc(Cl)c(O)cc3O)c2-c2ccc(O)cc2)CC1`, the inhibition result (at Heat shock protein HSP90 [1]; at Heat shock protein HSP90 [2]; with NCI-H1299 [4]; in data set [7]; at Heat shock protein HSP90 [9]; in the data set with NCI-H1299 [11]) was “Active” in each case. Also, the inhibition result at Heat shock protein HSP90 [17] was “Active”. The IC50 in data set [3] was 5.34 µM; in data set [8], 0.604 µM; with NCI-H1299 [10] (NCI-H1299, 72 h), 9.21 µM; in [12] it was 1.74 µM; on Heat shock protein HSP90 [18], 0.512 µM; in data set [19], 1.13 µM. Also, the result in the data set with NCI-H1299 [5] and in the data set with NCI-H1299 [13] was Active. Moreover, in [6], the efflux ratio was determined as 1.38. For the same molecule, the inhibition entry was “Dose-dependent effect” in the data set with NCI-H1299 [10] and above 50% in [16]. For the same molecule, in data set [14], the apparent permeability from basolateral to apical (Papp B→A) is 15.5 ×10⁻⁶ cm/s. For the same molecule, in data set [15], the Papp A→B was 11.2 ×10⁻⁶ cm/s.

Regarding `C[C@@H]1C[C@H]2O[C@@H]2/C=C\C=C\C(=O)Cc2c(Cl)c(O)cc(O)c2C(=O)O1` [RADICICOL], the results for the IC50 in data set [20] and in data set [21] were 400 µM and 230 µM, respectively.

Take `CC1(C)CC(=O)c2c(C(F)(F)F)nn(-c3ccc(C(N)=O)c(N[C@H]4CC[C@H](O)CC4)c3)c2C1`: the outcome in the data set on NCI-H1299 [22] was inactive.

For the molecule `CO[C@H]1/C=C\C=C(/C)C(=O)NC2=CC(=O)C(NCCN(C)C)=C(C[C@@H](C)C[C@H](OC)[C@H](O)[C@@H](C)/C=C(\C)[C@@H]1OC(N)=O)C2=O`, the inhibition result in the data set on NCI-H1299 [23] was “Active”.

For the molecule `O=C(O)C(Cl)Cl`, the inhibition entry (in data set [24]; in the data set with NCI-H1299 [25]; in the data set with NCI-H1299 [26]) was “Active” throughout.

As to `CC(C)NCCCn1c(Sc2cc3c(cc2I)OCO3)nc2c(N)ncnc21`, in the data set on NCI-H1299 [23], the inhibition entry is “Active”.

Regarding `CC(C)c1cc(-c2n[nH]c(=O)n2-c2ccc3c(ccn3C)c2)c(O)cc1O`, the result in the data set with NCI-H1299 [22] was inactive.

With `COc1c(C)cnc(Cn2cnc3c(Cl)nc(N)nc32)c1C`, the inhibition result with NCI-H1299 [23] is “Active”.
